Experimental data reported in ChEMBL document CHEMBL2029337, “Synthesis and antimicrobial activities of structurally novel S,S'-bis(heterosubstituted) disulfides” (Bioorg Med Chem Lett, 2012).
Converted amounts (≈) assume the structure as drawn. The source made the active and inactive calls. The calls are words filed in the database; no cut-off is given here.

Assays:
[1] = system: Bartonella sp.; experiment: Antibacterial activity against Bartonella ssp. […] by agar dilution method; format: functional
[2] = system: Escherichia coli; experiment: Antibacterial activity against Escherichia coli K-12 […] by agar dilution method; format: functional, organism-based
[3] = system: Staphylococcus aureus; experiment: Antibacterial activity against methicillin-susceptible Staphylococcus aureus ATCC 25923 […] by agar dilution method; format: functional
[4] = system: Staphylococcus aureus; experiment: Antibacterial activity against methicillin-resistant Staphylococcus aureus ATCC 43300 […] by agar dilution method; format: functional
[5] = Antibacterial activity against Francisella tularensis subspecies holarctica LVS after 48 hrs by broth dilution method; format: functional, Francisella tularensis subsp. holarctica LVS
[6] = system: Staphylococcus aureus; experiment: Antibacterial activity against methicillin-resistant Staphylococcus aureus ATCC 43300 assessed as growth inhibition at 20 ug after 24 hrs by agar-diffusion assay in presence of cystine; format: functional, organism-based
[7] = system: Staphylococcus aureus; experiment: Antibacterial activity against methicillin-resistant Staphylococcus aureus ATCC 43300 assessed as growth inhibition at 20 ug after 24 hrs by agar-diffusion assay in presence of CoA; format: functional, organism-based
Procedure, shortened: (§1)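 Kirby-Bauer well diffusion on an MRSA lawn (0.5 McFarland suspension swabbed onto tryptic soy agar). Four test agents sat in wells equidistant from a centre well holding 1 mg of additive in DMSO; a DMSO-only centre well served as vehicle control. After overnight incubation at 37 °C, the inhibition zones were examined for size or shape change.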

[8] = system: Staphylococcus aureus; experiment: Antibacterial activity against methicillin-resistant Staphylococcus aureus ATCC 43300 assessed as growth inhibition at 20 ug after 24 hrs by agar-diffusion assay in presence of GSH; format: functional, organism-based; procedure, shortened: as §1
[9] = system: Staphylococcus aureus; experiment: Antibacterial activity against methicillin-resistant Staphylococcus aureus ATCC 43300 assessed as growth inhibition at 20 ug after 24 hrs by agar-diffusion assay in presence of glycine; format: functional, organism-based; procedure, shortened: as §1
[10] = system: Staphylococcus aureus; experiment: Antibacterial activity against methicillin-resistant Staphylococcus aureus ATCC 43300 assessed as growth inhibition at 20 ug after 24 hrs by agar-diffusion assay in presence of lysine; format: functional, organism-based; procedure, shortened: as §1
[11] = system: Staphylococcus aureus; experiment: Antibacterial activity against methicillin-resistant Staphylococcus aureus ATCC 43300 assessed as growth inhibition at 20 ug after 24 hrs by agar-diffusion assay in presence of valine; format: functional, organism-based; procedure, shortened: as §1
[12] = system: Staphylococcus aureus; experiment: Antibacterial activity against methicillin-resistant Staphylococcus aureus ATCC 43300 assessed as growth inhibition at 20 ug after 24 hrs by agar-diffusion assay in presence of iPrSSiPr; format: functional, organism-based; procedure, shortened: as §1
[13] = system: Staphylococcus aureus; experiment: Antibacterial activity against methicillin-resistant Staphylococcus aureus ATCC 43300 assessed as growth inhibition at 20 ug after 24 hrs by agar-diffusion assay in presence of PPh3; format: functional, organism-based; procedure, shortened: as §1

SMILES	Activity [1]	Activity [2]	MIC [3]	MIC [4]	MIC [5]	growth inhibition (GI) [6]	growth inhibition (GI) [7]	growth inhibition (GI) [8]	growth inhibition (GI) [9]	growth inhibition (GI) [10]	growth inhibition (GI) [11]	growth inhibition (GI) [12]	growth inhibition (GI) [13]
C[C@@H](c1ccccc1)N(Cc1ccccc1)SSN(Cc1ccccc1)[C@@H](C)c1ccccc1	inactive	inactive	16 µg/mL (≈ 33 µM)	64 µg/mL (≈ 132 µM)	16 µg/mL (≈ 33 µM)	–	–	–	–	–	–	–	–
CC(C)SSSSC(C)C	inactive	inactive	32 µg/mL (≈ 149 µM)	32 µg/mL (≈ 149 µM)	8 µg/mL (≈ 37.3 µM)	–	–	–	–	–	–	–	–
CCC(C)SSSSC(C)CC (stereo not drawn)	inactive	inactive	32 µg/mL (≈ 132 µM)	64 µg/mL (≈ 264 µM)	16 µg/mL (≈ 66 µM)	–	–	–	–	–	–	–	–
CCCCSSSSCCCC	inactive	inactive	64 µg/mL (≈ 264 µM)	32 µg/mL (≈ 132 µM)	4 µg/mL (≈ 16.5 µM)	–	–	–	–	–	–	–	–
C=CCN(CC=C)SSN(CC=C)CC=C	inactive	inactive	1 µg/mL (≈ 3.9 µM)	0.5 µg/mL (≈ 1.95 µM)	16 µg/mL (≈ 62.4 µM)	–	–	–	–	–	–	–	–
CC(C)N(SSN(C(C)C)C(C)C)C(C)C	inactive	inactive	2 µg/mL (≈ 7.56 µM)	1 µg/mL (≈ 3.78 µM)	32 µg/mL (≈ 121 µM)	–	–	–	–	–	–	–	–
c1ccc(OSSOc2ccccc2)cc1	inactive	inactive	2 µg/mL (≈ 7.99 µM)	2 µg/mL (≈ 7.99 µM)	1 µg/mL (≈ 3.99 µM)	–	–	–	–	–	–	–	–
CC(C)NSSNC(C)C	inactive	inactive	32 µg/mL (≈ 177 µM)	32 µg/mL (≈ 177 µM)	2 µg/mL (≈ 11.1 µM)	–	–	–	–	–	–	–	–
C=CC(=O)O[C@H]1C(=O)N(SC)[C@H]1c1ccccc1Cl	–	–	–	–	–	inactive	inactive	inactive	Active	Active	Active	Active	Active
CCC(C)NSSNC(C)CC (stereo not drawn)	inactive	inactive	16 µg/mL (≈ 76.8 µM)	16 µg/mL (≈ 76.8 µM)	8 µg/mL (≈ 38.4 µM)	–	–	–	–	–	–	–	–
CC1CCC(C(C)C)C(OSSOC2CC(C)CCC2C(C)C)C1 (racemic)	inactive	inactive	8 µg/mL (≈ 21.4 µM)	16 µg/mL (≈ 42.7 µM)	4 µg/mL (≈ 10.7 µM)	–	–	–	–	–	–	–	–
CCCCOSSOCCCC	inactive	inactive	0.25 µg/mL (≈ 1.19 µM)	8 µg/mL (≈ 38 µM)	4 µg/mL (≈ 19 µM)	–	–	–	–	–	–	–	–
C[C@H](c1ccccc1)N(Cc1ccccc1)SSN(Cc1ccccc1)[C@H](C)c1ccccc1	inactive	inactive	16 µg/mL (≈ 33 µM)	64 µg/mL (≈ 132 µM)	16 µg/mL (≈ 33 µM)	–	–	–	–	–	–	–	–
CC[C@@H](C)OSSO[C@H](C)CC	inactive	inactive	16 µg/mL (≈ 76.1 µM)	32 µg/mL (≈ 152 µM)	16 µg/mL (≈ 76.1 µM)	–	–	–	–	–	–	–	–
CN(C)SSN(C)C	inactive	inactive	0.25 µg/mL (≈ 1.64 µM)	0.5 µg/mL (≈ 3.28 µM)	8 µg/mL (≈ 52.5 µM)	–	–	–	–	–	–	–	–
